Assay outcomes deposited in PubChem by several laboratories.
NR3A LBD binder – modulators (binders) of human NR3A ligand-binding domain. 340,000 compounds, 2.5% hits. NR3A LBD differential scanning fluorimetry, Tm shift; 0% = protein alone, 100% = glycine-bound protein. Tm shift relative to glycine control, % at 25 µM;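 active means melting temperature shift of at least 10% of the positive control shift, at one fixed dose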
CHOP UPR activ – activators of apoptotic arm of unfolded protein response (CHOP); CHO-CHOP luciferase reporter, UPR activation, luminescence; percent of tunicamycin response over DMSO baseline; activation, % at 10 µM; 330,000 compounds, 0.34% hits;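 active means at 10 µM dose, activation of 40% or more, normalized to positive control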;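 further: 100% = tunicamycin at 10 µg/mL and 0% = DMSO alone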
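measured by = luciferase luminescence | assay system = CHO-CHOP cells, stable luciferase reporter of PERK-eIF2a-CHOP signalling | amount = 500 reporter cells seeded per well | timing = 6 h compound exposure at 37 °C after overnight seeding | controls = positive tunicamycin 10 µg/mL, negative DMSO alone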
CHOP inh – blocks CHOP induction under ER stress. CHO-K1 CHOP-promoter luciferase, tunicamycin-induced, 15-18 h. inhibition, % at 10 µM. 220,000 compounds, 3.8% hits. AID 2732;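 active means compounds that reduced the stress-induced luciferase reporter signal by more than about 70% of percent inhibition, limit read from the data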;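 further: 0% = tunicamycin plus vehicle and 100% = wells without tunicamycin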
aDG glyco act – increases alpha dystroglycan glycosylation; 360,000 compounds, 0.22% hits; activation, % at 10 µM; Pro5-aDG cells, alpha-DG glycosylation AlphaScreen (IIH6); 0% Pro5, 100% B10-LARGE cell signal;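 active means activation of at least 8% versus controls, or a plate z-score of at least 8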;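 further: Pro5 are CHO cells carrying HIG-tagged alpha-DG that lacks glycosylation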
MPTP inh – blocks calcium-induced mitochondrial swelling. isolated mouse mitochondria, Ca2+ swelling absorbance, 30 min. inhibition, % at 10 µM. 360,000 compounds, 1.4% hits. AID 602449;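 active means inhibition of 50% or more, scaled per plate between neutral and stimulator controls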;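 further: 0% = DMSO wells given calcium and 100% = 1 mM EGTA wells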
XBP1 UPR activ – adaptive UPR (XBP1) activation | CHO-XBP1 luciferase reporter, IRE1-XBP1 UPR activation, luminescence; percent of tunicamycin response, DMSO as zero | activation, % at 20 µM | 330,000 compounds, 0.33% hits | AID 463104;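 active means versus positive control, 20 µM dose yields 30% or more activation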;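 further: 100% = tunicamycin at 10 µg/mL and 0% = DMSO only wells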
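Signal: luciferase luminescence; Assay system: CHO-XBP1 luciferase reporter cells; Amount: one thousand reporter cells per well; Dosing: 20 µM single concentration, DMSO 1%; Benchmarks: high control tunicamycin 10 µg/mL final, low control DMSO vehicle only; Schedule: 6 h compound exposure at 37 °C, 5% CO2; Evaluation: percent activation relative to tunicamycin reference.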
CHOP inh conf – confirmation of CHOP induction inhibitors. shares compounds with CHOP inh. CHO-CHOP promoter luciferase reporter, tunicamycin-induced, luminescence. inhibition, % at 10 µM. 2,100 compounds, 45% hits. AID 504437;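 active means mean of three repeat readings of reporter signal inhibition above a set limit, cut at about 70% in these data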;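 further: 0% = tunicamycin plus vehicle and 100% = wells lacking tunicamycin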
The depositor's hits bear a star; . = not tested or not shown. Rows were chosen to be rich in hits. Some 5.6% of all compounds tested hit in one or more screens of this group.

SMILES	NR3A LBD binder	CHOP UPR activ	CHOP inh	aDG glyco act	MPTP inh	XBP1 UPR activ	CHOP inh conf
CCCc1cc(C(=O)NC(C)C2CCCO2)cs1 (stereo not given)	1	0	.	0	0	-5	.
Cc1cc(C2=NNC(=NC3CC3)SC2)c(C)n1-c1ccccc1F	-4	-12	105*	1	13	-7	125*
NS(=O)(=O)c1cccc(NC(=S)NC(=O)C23CC4CC(CC(C4)C2)C3)c1	-19	4	42	0	1	4	.
CC(c1ccccc1F)n1cc(C(=O)NCCCc2nc3ccccc3[nH]2)nn1 (stereo not given)	-2	0	97*	0	0	-4	20
CC(=O)Oc1oc(-c2ccccc2)nc1/C=N/c1ccccn1	2	9	101*	0	1	2	-42
O=C(O)CN1C(=O)/C(=C\c2cc([N+](=O)[O-])ccc2OCc2ccccc2Cl)SC1=S	-5	5	.	0	0	2	.
Cc1ccc(-n2sc3ccccc3c2=O)cc1	3	15	106*	1	0	-2	30
CC(=O)OCC1O[C@@H](O[C@@H]2C[C@H]3C(C)(C)[C@H](OC(C)=O)CC[C@]3(C)[C@H]3CC[C@]45C[C@]4(CC[C@H]5[C@@H](C)C[C@@H](O)[C@H](O)C(C)(C)O)[C@@]32C)[C@H](O)[C@@H](O)[C@@H]1O (stereo not given in full)	.	5	106*	.	.	29	120*
O=C(NCC(=O)N(c1cccc(F)c1)C(C(=O)NC1CCCC1)c1cccnc1)c1cccs1 (stereo not given)	-2	0	-17	0	-1	-1	.
Cc1cc(Sc2ncnc(N)c2[N+](=O)[O-])ncn1	-1	-9	106*	-1	-1	-8	61
COc1ccc(/C=C2/CCc3ccccc3C2=O)cc1CN1CCOCC1	-2	3	-67	0	0	-1	.
CC(=O)c1cc2c(cc1NC(=O)CN1CCN(c3ccc(F)cc3)CC1)OCO2	0	-3	97*	0	0	3	19
CCOc1ccc2nc(NC(=O)CSc3nnnn3C3CCCCC3)sc2c1	0	1	107*	0	4	-1	110*
CC(C)CCNC(=O)C(=O)Nc1ccc2c(c1)N(S(=O)(=O)c1cccs1)CCC2	0	2	.	0	-1	5	.
O=C(CSc1nnc(-c2ccc(Cl)cc2)o1)N1CCOCC1	1	4	.	0	0	-2	.
O=C(NCC1COc2ccccc2O1)c1ccccc1 (stereo not given)	1	2	26	0	1	-1	.
CCCCCCCC(=O)N/N=C/c1ccc(Br)cc1	-3	0	97*	0	6	0	132*
CCn1cc([N+](=O)[O-])c(C(=O)N2N=C(c3ccc(Cl)c(Cl)c3)CC2c2ccccc2O)n1 (stereo not given)	7	0	101*	1	0	6	78*
O=C(Cc1ccc(Cl)c(Cl)c1)Nc1ccc2[nH]c(=O)[nH]c2c1	6	-1	98*	0	-2	0	6
CC(C)Oc1cc(NC(=O)CS(=O)CC(=O)Nc2cccc(C(F)(F)F)c2)c(Cl)cc1Cl (stereo not given)	26*	2	107*	0	16	-1	120*
CN1CCO/C1=C(\C(Cl)=C(Cl)Cl)[N+](=O)[O-]	-3	2	7	0	0	0	.
CC(=O)Nc1ccc(-c2nnc(SCC(=O)c3ccc4c(c3)Cc3ccccc3-4)n2C)cc1	3	0	105*	4	2	1	-86
O=C1CCC(C(=O)N2CCCCO2)CN1Cc1cccc(F)c1 (stereo not given)	1	4	.	0	0	-3	.
CC(=O)Oc1ccccc1C(=O)OCCN=C1NS(=O)(=O)c2ccccc21	-1	1	.	0	0	-5	.
COc1cc(OC)cc(C(=O)N[C@H](C(=O)Nc2nc(-c3ccc(OC)c(OC)c3)cs2)C(C)C)c1	-3	0	101*	0	8	8	56
SMILES	NR3A LBD binder	CHOP UPR activ	CHOP inh	aDG glyco act	MPTP inh	XBP1 UPR activ	CHOP inh conf
CCC1CCc2c(sc(NC(=O)c3ccoc3C)c2C(N)=O)C1 (stereo not given)	0	4	102*	0	-1	4	102*
COC(=O)c1c(NC(=O)COC(=O)Cn2cnc3ccccc32)sc2c1CCCC2	-19	-1	47	0	5	-3	.
O=c1[nH]c2ccc([N+](=O)[O-])cc2nc1/C=C(\O)c1ccccc1	0	3	-42	0	2	3	.
CN(C)S(=O)(=O)c1ccc(C(=O)Nc2nnc(SCc3cccc4ccccc34)s2)cc1	26*	-1	103*	0	12	-2	11
Cc1nc2ccc(NC(=O)c3ccc(Cl)nc3)cc2s1	-5	2	11	0	-1	-2	.
COc1ccc(NC(=O)CCc2nnc3ccc(NCc4ccco4)nn23)cc1OC	-2	2	.	2	1	-9	.
Cc1oc2c(c(=O)c1C)C(=O)CC(c1ccccc1)C2 (stereo not given)	-1	-1	27	0	1	3	.
O=C(CCc1nc(-c2ccc(F)cc2)no1)Nc1cccc(C(=O)NC2CC2)c1	3	1	.	0	0	-2	.
Clc1ccc(-c2n[nH]c3c2CCC3)cc1Cl	-4	3	98*	0	1	1	63
CCN(C(=O)c1cc2c(=O)[nH]c3ccc(C)cc3c2s1)c1cccc(C)c1	-2	2	98*	0	0	10	18
COc1ccccc1-c1cc(C(F)(F)F)nc(S(=O)(=O)CCCC(=O)Nc2cccnc2Cl)n1	-2	.	108*	0	-1	.	121*
C/C(=C\c1ccco1)C1C(C#N)=C(N)Oc2n[nH]c(-c3ccc(C)cc3)c21 (stereo not given)	-5	0	105*	0	4	3	114*
COc1cc2nc(CSc3nc(-c4ccc(F)cc4)cs3)[nH]c(=O)c2cc1OC	-8	1	105*	0	1	-3	51
O=S(=O)(c1ccccc1)c1nc(NCc2ccccc2)sc1Cl	-19	1	42	0	9	-2	.
Cc1nc2ccc(NC(=O)c3ccc(Cl)c([N+](=O)[O-])c3)cc2s1	-6	3	17	2	38	-4	.
Cc1nc(-c2ccncc2)sc1C(=O)Nc1ccc(Cl)cc1	-4	0	8	0	-2	-2	.
